Experimental data as given in ChEMBL document CHEMBL3112398, “Qualification of LSP1-2111 as a Brain Penetrant Group III Metabotropic Glutamate Receptor Orthosteric Agonist” (ACS Med Chem Lett, 2014).
pIC50: −log10 of the molar value. One block for each compound: values may come before it.

How the values were obtained:
Homo sapiens [1] = organism: Homo sapiens; experiment: Selectivity for mGlu4 receptor (unknown origin) over mGlu7 receptor (unknown origin)
Homo sapiens [2] = organism: Homo sapiens; experiment: Selectivity for mGlu4 receptor (unknown origin) over mGlu8 receptor (unknown origin)
Homo sapiens [3] = organism: Homo sapiens; experiment: Selectivity for mGlu4 receptor (unknown origin) over mGlu6 receptor (unknown origin)
Plasma [4] = experiment: Plasma concentration in Sprague-Dawley rat at 10 mg/kg, sc after 0.5 to 6 hrs by quantitative microdialysis method; assay type: ADME, organism-based; set-up: dose 10 mg/kg, route subcutaneous; conditions: in vivo
Procedure, shortened: (§1)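 Rats dosed SC at 10 mg/kg with drug in saline at pH 7.4; plasma, CSF and brain homogenate sampled over a 6 h time course (0.5–6 h), N = 4. Brain not perfused before homogenization. AUC0-6 computed from the concentration–time profiles.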

Brain [5] = experiment: Drug uptake in Sprague-Dawley rat brain at 10 mg/kg, sc after 4 hrs by quantitative microdialysis method; assay type: ADME, organism-based; set-up: dose 10 mg/kg, route subcutaneous; conditions: in vivo; procedure, shortened: as §1
Plasma [6] = experiment: Maximum unbound concentration in Sprague-Dawley rat plasma at 10 mg/kg, sc after 0.5 hrs by quantitative microdialysis method; conditions: in vivo
Brain [7] = experiment: AUC (0 to 6 hrs) in Sprague-Dawley rat brain at 10 mg/kg, sc by quantitative microdialysis method; assay type: ADME, organism-based; set-up: time < 6 hr, dose 10 mg/kg, route subcutaneous; conditions: in vivo; procedure, shortened: as §1
[8] = Thermodynamic solubility of the compound at pH 7.4; assay type: physicochemical; conditions: buffer, read-out: Therm_solubility
[9] = Ratio of AUC (0 to 6 hrs) from CSF to plasma in Sprague-Dawley rat at 10 mg/kg, sc by quantitative microdialysis method; assay type: ADME, organism-based; set-up: dose 10 mg/kg, route subcutaneous
Procedure, shortened: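 Rats given 10 mg/kg SC, formulated in saline at pH 7.4 (N = 4). Plasma, CSF and brain were sampled over a 6 h time course starting at 0.5 h. Brain was homogenized without perfusion, so capillary blood was retained. Ratios were calculated from AUC0-6 of CSF or brain homogenate versus plasma.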

Brain [10] = experiment: Drug uptake in Sprague-Dawley rat brain at 10 mg/kg, sc after 30 mins by quantitative microdialysis method; assay type: ADME, organism-based; set-up: dose 10 mg/kg, route subcutaneous; conditions: in vivo, 0.5 h; procedure, shortened: as §1
[11] = AUC (infinity) in Sprague-Dawley rat at 10 mg/kg, po; assay type: ADME, organism-based; set-up: time infinity, dose 10 mg/kg, route oral; conditions: plasma
Procedure, shortened: (§2)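 Plasma concentrations were followed over time. Pharmacokinetic parameters were derived by noncompartmental analysis and reported as means of N = 2 animals.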

[12] = Fraction unbound in rat plasma; assay type: ADME, cell-free
[13] = Fraction unbound in mouse plasma; assay type: ADME, cell-free
[14] = Half life in Sprague-Dawley rat at 1 mg/kg, iv; assay type: ADME, organism-based; set-up: dose 1 mg/kg, route intravenous; conditions: in vivo
Procedure, shortened: (§3)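 SD rats given IV (1 mg/kg) or oral (10 mg/kg) doses as a solution in saline buffered to pH 7.4, dose volume 5 mL/kg, N = 2. Plasma concentration–time profiles analysed by noncompartmental analysis; reported values are means.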

[15] = Fraction unbound in human plasma; assay type: ADME, cell-free
[16] = target: Metabotropic glutamate receptor 4 (Homo sapiens, UniProt Q14833); experiment: Displacement of [3H]-L-AP4 from human mGlu4 receptor
[17] = Volume of distribution at steady state in Sprague-Dawley rat at 1 mg/kg, iv; assay type: ADME, organism-based; set-up: dose 1 mg/kg, route intravenous; conditions: in vivo, read-out: Vdss; procedure, shortened: as §3
[18] = Plasma concentration in Sprague-Dawley rat at 30 mg/kg, sc after 60 mins by quantitative microdialysis method; assay type: ADME, organism-based; set-up: dose 30 mg/kg, route subcutaneous
Procedure, shortened: (§4)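 Rat in vivo microdialysis with a MetaQuant probe at a low flow rate of 0.1 μL/min after SC doses of 10 or 30 mg/kg. Brain ECF dialysate and plasma concentrations followed over time. ECF values corrected for 96% in vivo probe recovery.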

[19] = AUC (0 to 6 hrs) in Sprague-Dawley rat plasma at 10 mg/kg, sc by quantitative microdialysis method; assay type: ADME, organism-based; set-up: time < 6 hr, dose 10 mg/kg, route subcutaneous; procedure, shortened: as §1
[20] = Passive apparent permeability of the compound by PAMPA; assay type: ADME
[21] = AUC (infinity) in Sprague-Dawley rat at 1 mg/kg, iv; assay type: ADME, organism-based; set-up: time infinity, dose 1 mg/kg, route intravenous; conditions: plasma; procedure, shortened: as §2
[22] = Kinetic aqueous solubility of the compound; assay type: physicochemical; conditions: buffer; read-out: Kinetic_solubility
Procedure, shortened: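 Kinetic aqueous solubility determined in an assay developed and optimized for lipophilic compounds; detection limit 800 μM.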

[23] = Oral bioavailability in Sprague-Dawley rat at 10 mg/kg; assay type: ADME, organism-based; conditions: in vivo; procedure, shortened: as §3
Brain [24] = experiment: Drug uptake in Sprague-Dawley rat brain at 10 mg/kg, sc after 6 hrs by quantitative microdialysis method; assay type: ADME, organism-based; set-up: dose 10 mg/kg, route subcutaneous; conditions: in vivo; procedure, shortened: as §1
[25] = Plasma clearance in Sprague-Dawley rat at 1 mg/kg, iv; assay type: ADME, organism-based; set-up: dose 1 mg/kg, route intravenous; procedure, shortened: as §3
[26] = AUC (0 to 6 hrs) in Sprague-Dawley rat CSF at 10 mg/kg, sc by quantitative microdialysis method; assay type: ADME, organism-based; set-up: time < 6 hr, dose 10 mg/kg, route subcutaneous; procedure, shortened: as §1
[27] = Fraction unbound in rat brain homogenates; assay type: ADME, tissue-based; conditions: brain homogenate
hERG (KCNH2) = hERG (KCNH2) (Homo sapiens, UniProt Q12809); experiment: Inhibition of human ERG channel at 30 uM by ionworks assay
[28] = Fraction unbound in mouse brain homogenates; assay type: ADME, tissue-based; conditions: brain homogenate
[29] = Lipophilicity, log D of the compound at pH 7.4; assay type: physicochemical; conditions: buffer
[30] = Tmax in Sprague-Dawley rat at 10 mg/kg, po; assay type: ADME, organism-based; set-up: dose 10 mg/kg, route oral; conditions: in vivo; procedure, shortened: as §3
Liver microsome [31] = experiment: Intrinsic clearance in rat liver microsomes; assay type: ADME
[32] = Drug uptake in rat Sprague-Dawley ECF at 10 mg/kg, sc after 60 mins by quantitative microdialysis method; assay type: ADME, organism-based; set-up: dose 10 mg/kg, route subcutaneous; conditions: read-out: Drug uptake; procedure, shortened: as §4
Liver microsome [33] = experiment: Intrinsic clearance in human liver microsomes; assay type: ADME
[34] = Drug uptake in Sprague-Dawley rat CSF at 10 mg/kg, sc after 6 hrs by quantitative microdialysis method; assay type: ADME, organism-based, Cerebrospinal fluid; set-up: dose 10 mg/kg, route subcutaneous; conditions: read-out: Drug uptake; procedure, shortened: as §1
[35] = Half life in Sprague-Dawley rat plasma at 10 mg/kg, sc by quantitative microdialysis method; assay type: ADME, organism-based; set-up: dose 10 mg/kg, route subcutaneous; procedure, shortened: as §1
[36] = Cmax in Sprague-Dawley rat at 10 mg/kg, po; assay type: ADME, organism-based; set-up: dose 10 mg/kg, route oral; conditions: in vivo; procedure, shortened: as §3
[37] = Drug uptake in Sprague-Dawley rat ECF at 30 mg/kg, sc after 60 mins by quantitative microdialysis method; assay type: ADME, organism-based; set-up: dose 30 mg/kg, route subcutaneous; conditions: read-out: Drug uptake; procedure, shortened: as §4
MDR1 [38] = experiment: Apparent permeability from basolateral to apical side in MDCK cells expressing MDR1; assay type: ADME, cell-based, Canis lupus familiaris; conditions: dog
Procedure, shortened: (§5)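 Bidirectional transport across MDCK/MDR1 monolayers, apparent permeability measured A→B and B→A. The B→A/A→B ratio is used as an indicator of P-gp substrate behaviour.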

[39] = Ratio of AUC (0 to 6 hrs) from brain to plasma in Sprague-Dawley rat at 10 mg/kg, sc by quantitative microdialysis method; assay type: ADME, organism-based; set-up: dose 10 mg/kg, route subcutaneous; conditions: in vivo
HepG2 = experiment: Cytotoxicity against human HepG2 cells by luminescence assay; assay type: cell-based
[40] = Plasma concentration in Sprague-Dawley rat at 10 mg/kg, sc after 60 mins by quantitative microdialysis method; assay type: ADME, organism-based; set-up: dose 10 mg/kg, route subcutaneous; procedure, shortened: as §4
MDR1 [41] = experiment: Apparent permeability from apical to basolateral side in MDCK cells expressing MDR1; assay type: ADME, cell-based, Canis lupus familiaris; conditions: dog; procedure, shortened: as §5

hERG (KCNH2), sequence (Q12809 whole entry): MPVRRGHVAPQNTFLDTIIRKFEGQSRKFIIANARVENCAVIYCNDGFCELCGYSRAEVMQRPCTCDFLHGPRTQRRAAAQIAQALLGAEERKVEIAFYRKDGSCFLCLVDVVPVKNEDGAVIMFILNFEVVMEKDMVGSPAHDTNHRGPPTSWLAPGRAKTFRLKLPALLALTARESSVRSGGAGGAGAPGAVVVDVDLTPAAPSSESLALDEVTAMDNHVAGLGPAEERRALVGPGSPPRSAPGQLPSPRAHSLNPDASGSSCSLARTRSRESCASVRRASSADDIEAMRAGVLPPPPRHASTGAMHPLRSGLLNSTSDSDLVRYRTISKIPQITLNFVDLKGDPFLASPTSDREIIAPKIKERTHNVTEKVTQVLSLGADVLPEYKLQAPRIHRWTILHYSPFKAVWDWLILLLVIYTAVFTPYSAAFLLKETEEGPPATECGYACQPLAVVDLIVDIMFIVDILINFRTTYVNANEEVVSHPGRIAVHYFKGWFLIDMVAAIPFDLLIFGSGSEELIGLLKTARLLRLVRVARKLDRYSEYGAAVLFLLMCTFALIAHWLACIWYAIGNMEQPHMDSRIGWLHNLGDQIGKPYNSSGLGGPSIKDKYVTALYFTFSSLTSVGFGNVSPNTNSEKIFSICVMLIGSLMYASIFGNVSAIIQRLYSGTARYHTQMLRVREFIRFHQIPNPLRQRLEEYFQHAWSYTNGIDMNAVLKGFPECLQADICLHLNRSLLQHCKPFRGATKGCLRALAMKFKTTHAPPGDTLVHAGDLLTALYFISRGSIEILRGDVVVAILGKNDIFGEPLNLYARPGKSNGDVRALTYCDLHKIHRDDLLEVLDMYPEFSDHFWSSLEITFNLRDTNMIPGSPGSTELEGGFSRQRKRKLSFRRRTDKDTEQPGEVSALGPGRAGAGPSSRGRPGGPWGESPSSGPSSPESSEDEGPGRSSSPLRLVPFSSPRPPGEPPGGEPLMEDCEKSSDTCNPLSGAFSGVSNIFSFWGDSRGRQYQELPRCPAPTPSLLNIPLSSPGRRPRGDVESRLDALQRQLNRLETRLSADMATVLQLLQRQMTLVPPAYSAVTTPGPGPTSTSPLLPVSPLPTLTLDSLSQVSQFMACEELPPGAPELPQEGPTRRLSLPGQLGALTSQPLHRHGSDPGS
Metabotropic glutamate receptor 4, sequence (Q14833 whole entry): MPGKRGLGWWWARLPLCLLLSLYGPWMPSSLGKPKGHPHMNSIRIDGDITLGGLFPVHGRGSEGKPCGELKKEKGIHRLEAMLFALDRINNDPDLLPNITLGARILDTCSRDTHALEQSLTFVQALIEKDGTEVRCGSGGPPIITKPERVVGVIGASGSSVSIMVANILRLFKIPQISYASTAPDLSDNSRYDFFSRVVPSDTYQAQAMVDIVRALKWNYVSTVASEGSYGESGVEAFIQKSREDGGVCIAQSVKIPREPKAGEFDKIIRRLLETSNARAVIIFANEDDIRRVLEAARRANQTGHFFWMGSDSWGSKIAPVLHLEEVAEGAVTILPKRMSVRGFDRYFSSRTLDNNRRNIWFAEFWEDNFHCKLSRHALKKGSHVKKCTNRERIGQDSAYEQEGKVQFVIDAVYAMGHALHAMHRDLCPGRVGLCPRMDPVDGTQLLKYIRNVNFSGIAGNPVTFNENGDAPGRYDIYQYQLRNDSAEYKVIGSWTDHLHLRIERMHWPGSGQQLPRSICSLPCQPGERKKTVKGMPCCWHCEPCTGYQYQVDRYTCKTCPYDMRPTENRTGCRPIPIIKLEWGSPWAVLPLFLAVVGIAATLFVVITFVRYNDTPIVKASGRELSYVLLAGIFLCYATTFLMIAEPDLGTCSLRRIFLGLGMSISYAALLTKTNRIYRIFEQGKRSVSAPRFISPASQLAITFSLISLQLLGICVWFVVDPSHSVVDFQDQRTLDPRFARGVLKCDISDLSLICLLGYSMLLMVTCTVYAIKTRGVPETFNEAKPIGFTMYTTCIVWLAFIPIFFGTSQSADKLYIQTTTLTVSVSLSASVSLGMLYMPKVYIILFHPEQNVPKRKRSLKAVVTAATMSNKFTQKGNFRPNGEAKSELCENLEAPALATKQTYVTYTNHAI

Selectivity ratio (Homo sapiens [1]): 100
Selectivity ratio (Homo sapiens [2]): 300
Selectivity ratio (Homo sapiens [3]): 40
SMILES: N[C@@H](CCP(=O)(O)C(O)c1ccc(OCC(=O)O)cc1)C(=O)O (stereo partly specified)

Cp (Plasma [4]): 0.15 µg/mL
Drug uptake (Brain [5]): 0.08 µM
Cp(f) (Plasma [6]): 55.2 µM
AUC (Brain [7]): 0.7 µg·h/g
solubility thermodynamic [8]: > 1800 µg/mL
Ratio AUC [9]: 12%
Selectivity ratio (Homo sapiens [1]): 25
Drug uptake (Brain [10]): 1 µM
AUC(0-inf) [11]: 200 ng·h/mL
fraction unbound [12]: > 0.99
fraction unbound [13]: > 0.99
half-life [14]: 18 min
fraction unbound [15]: 0.73
pIC50 [16]: 5.07
Vd [17]: 0.1 L/kg
concentration at 1 h [18]: 114 µM
AUC(0-t) at 6 h [19]: 30000 ng·h/mL
Papp [20]: < 0.1 ×10⁻⁶ cm/s
Selectivity ratio (Homo sapiens [2]): 30
AUC(0-inf) [21]: 2800 ng·h/mL
solubility kinetic [22]: > 800 µM
bioavailability [23]: 0.8%
Drug uptake (Brain [24]): 0.4 µM
clearance [25]: 6.2 mL/min/kg
AUC(0-t) at 6 h [26]: 3500 ng·h/mL
fraction unbound [27]: > 0.99
fraction unbound [28]: > 0.99
logD [29]: -0.7
Tmax [30]: 1.4 h
CLH (Liver microsome [31]): 3.1 mL/min
concentration at 1 h [32]: 1800 nM
CLH (Liver microsome [33]): 0.1 L/min
Selectivity ratio (Homo sapiens [3]): 1
concentration at 6 h [34]: 700 nM
half-life [35]: 20 min
Cmax [36]: 92 ng/mL
concentration at 1 h [37]: 9.8 µM
Papp B→A (MDR1 [38]): 0.5 ×10⁻⁶ cm/s
Ratio AUC [39]: 2.4%
concentration at 1 h [40]: 31 µM
Papp A→B (MDR1 [41]): 0.2 ×10⁻⁶ cm/s
SMILES: COc1cc(C(O)P(=O)(O)CC[C@H](N)C(=O)O)cc([N+](=O)[O-])c1O (mixture of isomers)
inhibition at 30 µM (hERG (KCNH2)): 14%
Activity (HepG2): Non-toxic
